Like-named read-outs stand apart in the source and are kept apart here.

The subject of experiment [1] is fR-2 cells. The experiment can be described thus: MTT cytotoxicity assay, normal epithelial cell line. Format: cell-based. The conditions noted are these: read-out: Normal (fR-2) IC50. Summed up: (§1)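 Human Colo-205, PC-3, THP-1 and A549 cancer cells and normal epithelial fR-2 cells were grown in RPMI-1640 or DMEM with 10% fetal calf serum, penicillin and streptomycin, at 37 °C in 5.0% CO2. After overnight attachment, cells were exposed to 0.07, 0.7, 7.0 and 70.0 μM test compound for 24 h, then to MTT (250 μg mL−1) for 3–4 h. OD was read at 570 nm. Growth (%) = test OD/untreated OD × 100. IC50 was taken from concentration–growth curves as the mean of triplicates.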

The test system of experiment [2] is Colo-205 cells. The experiment can be described thus: MTT cytotoxicity assay, colon. Format: cell-based, human. As to conditions: read-out: Colon (Colo-205) IC50. The method, boiled down:
as §1
(In general: Tetrazolium assays rely on reduction of a dye to a coloured formazan, in cell work by metabolically active cells.)

Experiment [3] has as its system THP-1 cells. Put plainly: MTT cytotoxicity assay, leukemia. Format: cell-based, human. As to conditions: read-out: Leukemia (THP-1) IC50. The method, boiled down:
as §1

For experiment [4], the system named is A549 cells. Put plainly: MTT cytotoxicity assay, lung. Format: cell-based, human. The conditions noted are these: read-out: Lung (A549) IC50. The method, boiled down:
as §1

Experiment [5] has as its system PC-3 cells. The experiment can be described thus: MTT cytotoxicity assay, prostate. As to conditions: read-out: Prostate (PC-3) IC50. Format: cell-based, human. Summed up: as §1
Experiment [6] concerns Colo-205, PC-3, THP-1, A549 and fR-2 cells. The experiment can be described thus: MTT cytotoxicity assay, statements on the whole cell line panel. It counts as cell-based. The conditions noted are these: Homo sapiens, 24 h, read-out: IC50 values (all tested cell lines). Summed up:
as §1

[7] abbreviates: MTT, 24 h treatment, n = 3, mean ± SD.

A word on the IC50: it is the point on the concentration scale where inhibition reaches its midpoint. For the compound `O=c1[nH]cc(F)c(=O)[nH]1` [5-Fluorouracil, reference compound], the IC50 was found to be 335 ± 3.8 µM in experiment [1] (FR2, 24 h) and 33.9 ± 1.9 µM in experiment [2] (Homo sapiens, COLO 205, 24 h).
As to `CCOC(=O)C1=C(C)NC(=O)NC1C(C)=CCc1cc2oc(=O)ccc2cc1OC` (stereo not drawn) [Compound 5a, Ethyl 4-(4-(6-methoxy-2-oxo-2H-chromen-7-yl)but-2-en-2-yl)-6-methyl-2-oxo-1,2,3,4-tetrahydropyrimidine-5-carboxylate], the half-inhibitory concentration (IC50) in experiment [1] (FR2, 24 h) came out at 68.8 ± 1.1 µM; in experiment [2] (Homo sapiens, COLO 205, 24 h) it was 37.6 ± 1.1 µM; in experiment [3] (Homo sapiens, THP-1, 24 h) it was 65.8 ± 1.4 µM; in experiment [4] (Homo sapiens, A549, 24 h), 67.8 ± 1.7 µM; in experiment [5] (Homo sapiens, PC-3, 24 h), 40.8 ± 1.7 µM.
Consider `CCCC1NC(=O)NC(C)=C1C(=O)OCC` (stereo not drawn) [Compound 6a, Ethyl 1,2,3,4-tetrahydro-6-methyl-2-oxo-4-propylpyrimidine-5-carboxylate], for which the IC50 in experiment [1] (FR2, 24 h) is > 70 µM; in experiment [6], > 70 µM; in experiment [2] (Homo sapiens, COLO 205, 24 h) it was > 70 µM; in experiment [3] (Homo sapiens, THP-1, 24 h) it was > 70 µM; in experiment [4] (Homo sapiens, A549, 24 h) it was > 70 µM; in experiment [5] (Homo sapiens, PC-3, 24 h), > 70 µM.
In the case of `CCCCC1NC(=O)NC(C)=C1C(=O)OCC` (stereo not drawn) [Compound 7a, Ethyl 4-butyl-1,2,3,4-tetrahydro-6-methyl-2-oxopyrimidine-5-carboxylate], the IC50 is > 70 µM in experiment [1] (FR2, 24 h); > 70 µM in experiment [6]; > 70 µM in experiment [2] (Homo sapiens, COLO 205, 24 h); > 70 µM in experiment [3] (Homo sapiens, THP-1, 24 h); > 70 µM in experiment [4] (Homo sapiens, A549, 24 h); > 70 µM in experiment [5] (Homo sapiens, PC-3, 24 h).
`CCCCCC1NC(=O)NC(C)=C1C(=O)OCC` (stereo not drawn) [Compound 8a]: the IC50 in experiment [1] (setting [7]) was determined as 67.2 ± 1.5 µM; in experiment [2] (setting [7]) it was 18.6 ± 1 µM; in experiment [3] (setting [7]), 43.8 ± 1.4 µM; in experiment [4] (setting [7]), 63.4 ± 1.1 µM; in experiment [5] (setting [7]), 22.2 ± 1.6 µM.
With `CCCCCCC1NC(=O)NC(C)=C1C(=O)OCC` (stereo not drawn) [Compound 9a, Ethyl-4-hexyl-1,2,3,4-tetrahydro-6-methyl-2-oxo-pyrimidine-5-carboxylate], the IC50 in experiment [1] (FR2, 24 h) is > 70 µM; in experiment [6] it was > 70 µM; in experiment [2] (Homo sapiens, COLO 205, 24 h) it was > 70 µM; in experiment [3] (Homo sapiens, THP-1, 24 h), > 70 µM; in experiment [4] (Homo sapiens, A549, 24 h), > 70 µM; in experiment [5] (Homo sapiens, PC-3, 24 h) it was > 70 µM.
As for `CCOC(=O)C1=C(C)NC(=O)NC1C=Cc1cccc(O)c1` (stereo not drawn) [Compound 10a, Ethyl-4-(3-hydroxystyryl)-1,2,3,4-tetrahydro-6-methyl-2-oxopyrimidine-5-carboxylate], the concentration for half-maximal inhibition (IC50) was > 70 µM in experiment [1] (FR2, 24 h); > 70 µM in experiment [2] (Homo sapiens, COLO 205, 24 h); 42.1 ± 1.7 µM in experiment [3] (Homo sapiens, THP-1, 24 h); > 70 µM in experiment [4] (Homo sapiens, A549, 24 h); 29.4 ± 1.2 µM in experiment [5] (Homo sapiens, PC-3, 24 h).
In the case of `CCOC(=O)C1=C(C)NC(=O)NC1C1=Cc2ccccc2CC1` (stereo not drawn) [Compound 11a, Ethyl-4-(3,4-dihydronaphthalen-2-yl)-6-methyl-2-oxo-1,2,3,4-tetrahydropyrimidine-5-carboxylate], the IC50 in experiment [1] (FR2, 24 h) is > 70 µM; in experiment [2] (Homo sapiens, COLO 205, 24 h), > 70 µM; in experiment [3] (Homo sapiens, THP-1, 24 h) it was > 70 µM; in experiment [4] (Homo sapiens, A549, 24 h), > 70 µM; in experiment [5] (Homo sapiens, PC-3, 24 h), 29.3 ± 1.3 µM.
As to `CCOC(=O)C1=C(C)NC(=O)NC1C1=C(Cl)c2ccccc2CC1` (stereo not drawn) [Compound 12a, Ethyl-4-(1-chloro-3,4-dihydronaphthalen-2-yl)-6-methyl-2-oxo-1,2,3,4-tetrahydropyrimidine-5-carboxylate], the half-inhibitory concentration (IC50) was > 70 µM in experiment [1] (FR2, 24 h); > 70 µM in experiment [6]; > 70 µM in experiment [2] (Homo sapiens, COLO 205, 24 h); > 70 µM in experiment [3] (Homo sapiens, THP-1, 24 h); > 70 µM in experiment [4] (Homo sapiens, A549, 24 h); > 70 µM in experiment [5] (Homo sapiens, PC-3, 24 h).
Turning to `CCOC(=O)C1=C(C)NC(=O)NC1/C(CC(=O)OC)=C(\Cl)c1ccc(OC)c(OC)c1` (stereo not drawn) [Compound 13a, Ethyl-4-((Z)-3-(methoxycarbonyl)-1-chloro-1-(3,4-dimethoxyphenyl)prop-1-en-2-yl)-1,2,3,4-tetrahydro-6-methyl-2-oxopyrimidine-5-carboxylate], the IC50 in experiment [1] (FR2, 24 h) was 67.6 ± 2.5 µM; in experiment [2] (Homo sapiens, COLO 205, 24 h) it was 59.4 ± 1.6 µM; in experiment [3] (Homo sapiens, THP-1, 24 h), 23.2 ± 1.4 µM; in experiment [4] (Homo sapiens, A549, 24 h), 30.3 ± 2.9 µM; in experiment [5] (Homo sapiens, PC-3, 24 h), 35.4 ± 2.2 µM.
The matching figures for `CCOC(=O)C1=C(C)NC(=O)NC1c1ccc2c(c1)CCC(C)(C)O2` (stereo not drawn) [Compound 14a, Ethyl-1,2,3,4-tetrahydro-6-methyl-4-(2,2-dimethylchroman-6-yl)-2-oxo-pyrimidine-5-carboxylate]: > 70 µM, > 70 µM, > 70 µM, > 70 µM and > 70 µM.
Regarding `CCOC(=O)C1=C(C)NC(=O)NC1/C=C\c1ccc2c(c1)CCC(C)(C)O2` (stereo not drawn) [Compound 15a, Ethyl-1,2,3,4-tetrahydro-6-methyl-4-((Z)-2-(2,2-dimethylchroman-6-yl)vinyl)-2-oxo-pyrimidine-5-carboxylate], the concentration for half-maximal inhibition (IC50) in experiment [1] (FR2, 24 h) was > 70 µM; in experiment [2] (Homo sapiens, COLO 205, 24 h) it was 27.3 ± 1.8 µM; in experiment [3] (Homo sapiens, THP-1, 24 h) it was > 70 µM; in experiment [4] (Homo sapiens, A549, 24 h) it was > 70 µM; in experiment [5] (Homo sapiens, PC-3, 24 h), > 70 µM.
For the compound `CCOC(=O)C1=C(C)NC(=O)NC1C=Cc1cccc(OC)c1OC` (stereo not drawn) [Compound 17a, Ethyl 4-(2,3-dimethoxystyryl)-1,2,3,4-tetrahydro-6-methyl-2-oxopyrimidine-5-carboxylate], the half-inhibitory concentration (IC50) is > 70 µM in experiment [1] (FR2, 24 h); 38.2 ± 1.4 µM in experiment [2] (Homo sapiens, COLO 205, 24 h); > 70 µM in experiment [3] (Homo sapiens, THP-1, 24 h); 26.4 ± 1.1 µM in experiment [4] (Homo sapiens, A549, 24 h); 47.9 ± 2.1 µM in experiment [5] (Homo sapiens, PC-3, 24 h).
Regarding `CCOC(=O)C1=C(C)NC(=O)NC1C=Cc1cc(OC)c(OC)c(OC)c1` (stereo not drawn) [Compound 18a, Ethyl 4-(3,4,5-trimethoxystyryl)-1,2,3,4-tetrahydro-6-methyl-2-oxopyrimidine-5-carboxylate], the IC50 is > 70 µM in experiment [1] (FR2, 24 h); > 70 µM in experiment [6]; > 70 µM in experiment [2] (Homo sapiens, COLO 205, 24 h); > 70 µM in experiment [3] (Homo sapiens, THP-1, 24 h); > 70 µM in experiment [4] (Homo sapiens, A549, 24 h); > 70 µM in experiment [5] (Homo sapiens, PC-3, 24 h).
Consider `CCOC(=O)C1=C(C)NC(=O)NC1C=Cc1ccc(OC)cc1OC` (stereo not drawn) [Compound 19a, Ethyl-4-(2,4-dimethoxystyryl)-1,2,3,4-tetrahydro-6-methyl-2-oxopyrimidine-5-carboxylate], for which the 50% inhibitory concentration (IC50) in experiment [1] (FR2, 24 h) was > 70 µM; in experiment [2] (Homo sapiens, COLO 205, 24 h), 33.7 ± 1.8 µM; in experiment [3] (Homo sapiens, THP-1, 24 h) it was > 70 µM; in experiment [4] (Homo sapiens, A549, 24 h) it was 47.8 ± 2.4 µM; in experiment [5] (Homo sapiens, PC-3, 24 h) it was > 70 µM.
On to `CCOC(=O)C1=C(C)NC(=O)NC1/C=C/c1ccc2c(c1)OCO2` (stereo not drawn) [Compound 20a, Ethyl-4-((E)-2-(benzo[d][1,3]dioxol-6-yl)vinyl)-1,2,3,4-tetrahydro-6-methyl-2-oxo pyrimidine-5-carboxylate], for which the IC50 is 68.7 ± 1.1 µM in experiment [1] (setting [7]); 23.4 ± 1.4 µM in experiment [2] (setting [7]); > 70 µM in experiment [3] (setting [7]); > 70 µM in experiment [4] (setting [7]); > 70 µM in experiment [5] (setting [7]).
On to `CCOC(=O)C1=C(C)NC(=O)NC1c1ccc2c(c1)OCO2` (stereo not drawn) [Compound 21a, Ethyl-4-(benzo[d][1,3]dioxol-6-yl)-1,2,3,4-tetrahydro-6-methyl-2-oxopyrimidine-5-carboxylate], for which the half-maximal inhibitory concentration (IC50) in experiment [1] (FR2, 24 h) was > 70 µM; in experiment [2] (Homo sapiens, COLO 205, 24 h), 48.1 ± 2.1 µM; in experiment [3] (Homo sapiens, THP-1, 24 h), > 70 µM; in experiment [4] (Homo sapiens, A549, 24 h), > 70 µM; in experiment [5] (Homo sapiens, PC-3, 24 h) it was > 70 µM.
On to `COc1cccc2c1C(=O)c1c(O)c3c(c(O)c1C2=O)C[C@@](O)(C(=O)CO)C[C@@H]3O[C@H]1C[C@H](N)[C@H](O)[C@H](C)O1` [Doxorubicin, reference compound], for which the IC50 in experiment [3] (Homo sapiens, THP-1, 24 h) was 0.018 ± 0.004 µM.
`CC(=O)O[C@H]1C(=O)[C@@]2(C)[C@H]([C@H](OC(=O)c3ccccc3)[C@]3(O)C[C@H](OC(=O)[C@H](O)[C@@H](NC(=O)c4ccccc4)c4ccccc4)C(C)=C1C3(C)C)[C@]1(OC(C)=O)CO[C@@H]1C[C@@H]2O` [Paclitaxel, reference compound]: the concentration for half-maximal inhibition (IC50) in experiment [4] (Homo sapiens, A549, 24 h) worked out at 5.1 ± 0.4 µM; in experiment [5] (Homo sapiens, PC-3, 24 h) it was 0.048 ± 0.008 µM.

Values taken from paper PMC9057999 (RSC Advances, 2020).
